Test results from ChEMBL document CHEMBL1124327, “Synthesis and structure-activity relationships of 2-substituted-6-(dimethylamino)-9-(4-methylbenzyl)-9H-purines with antirhinovirus activity” (J Med Chem, 1989).
Blank lines part the entries; values can stand above or below the compound they belong to.

Legend:
[1] = Compound was tested for anti-rhinovirus type 1B activity in a plaque inhibition assay using monolayers of M-HeLa cells; assay type: functional, cell-based; conditions: Homo sapiens
[2] = organism: Homo sapiens; assay: Inhibition of plaque formation at 8 uM concentration; assay type: functional
[3] = test system: Enterovirus; assay: Inhibitory concentration against Rhinovirus 12; assay type: functional, organism-based
[4] = test system: Enterovirus; assay: Inhibitory concentration against Rhinovirus 13; assay type: functional, organism-based
[5] = test system: rhinovirus B14; assay: Inhibitory concentration against Rhinovirus 14; assay type: functional, organism-based, Enterovirus; conditions: Rhinovirus B
[6] = test system: Enterovirus; assay: Inhibitory concentration against Rhinovirus 15; assay type: functional, organism-based
[7] = test system: Enterovirus; assay: Inhibitory concentration against Rhinovirus 1A; assay type: functional, organism-based
[8] = test system: Enterovirus; assay: Inhibition of plaque formation at 8 uM concentration against Rhinovirus 5; assay type: functional, organism-based
[9] = test system: Enterovirus; assay: Inhibitory concentration against Rhinovirus 9; assay type: functional, organism-based
[10] = test system: Enterovirus; assay: Inhibitory concentration against Rhinovirus 1B; assay type: functional, organism-based
In short: (§1)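 Plaque reduction assay against rhinovirus 1B in M-HeLa cell monolayers. IC50 is the concentration giving 50% reduction of plaque formation; pI50 is taken as log (1000/IC50). A reference antiviral was run as a control.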

[11] = test system: Enterovirus; assay: Inhibition of plaque formation at 2.5 uM concentration against Rhinovirus 3; assay type: functional
[12] = test system: Enterovirus; assay: Inhibitory concentration against Rhinovirus 2; assay type: functional, organism-based
[13] = test system: Enterovirus; assay: Inhibitory concentration against rhinovirus 13; assay type: functional, organism-based
[14] = test system: rhinovirus B14; assay: Inhibitory concentration against rhinovirus 14; assay type: functional, organism-based, Enterovirus; conditions: Rhinovirus B
[15] = test system: Enterovirus; assay: Inhibitory concentration against rhinovirus 15; assay type: functional, organism-based
[16] = test system: Enterovirus; assay: Inhibitory concentration against rhinovirus 16; assay type: functional, organism-based
[17] = test system: Enterovirus; assay: Inhibitory concentration against rhinovirus 18; assay type: functional, organism-based
[18] = test system: Enterovirus; assay: Inhibitory concentration against rhinovirus 19; assay type: functional, organism-based
[19] = test system: Enterovirus; assay: Inhibitory concentration against rhinovirus 1A; assay type: functional, organism-based
[20] = test system: Enterovirus; assay: Inhibitory concentration against rhinovirus 4; assay type: functional, organism-based
[21] = test system: Enterovirus; assay: Inhibitory concentration against rhinovirus 5; assay type: functional, organism-based
[22] = test system: Enterovirus; assay: Inhibitory concentration against rhinovirus 8; assay type: functional, organism-based
[23] = test system: Enterovirus; assay: Inhibitory concentration against rhinovirus 9; assay type: functional, organism-based
[24] = test system: Enterovirus; assay: Inhibitory concentration against rhinovirus 1B; assay type: functional, organism-based; in short: as §1
[25] = test system: Enterovirus; assay: Inhibitory concentration against rhinovirus 21; assay type: functional, organism-based
[26] = test system: Enterovirus; assay: Inhibitory concentration against rhinovirus 3; assay type: functional, organism-based
[27] = test system: Enterovirus; assay: Inhibitory concentration against rhinovirus 30; assay type: functional, organism-based
[28] = test system: Enterovirus; assay: Inhibitory concentration against rhinovirus 31; assay type: functional, organism-based
[29] = test system: Enterovirus; assay: Inhibitory concentration against rhinovirus 29; assay type: functional, organism-based

SMILES: Cc1ccc(Cn2cnc3c(N(C)C)nc(S(C)(=O)=O)nc32)cc1
IC50 [1]: 25000 nM
inhibition [2]: 24%

SMILES: Cc1ccc(Cn2cnc3c(N(C)C)ncnc32)cc1
IC50 [1]: 8600 nM

SMILES: Cc1ccc(Cn2cnc3c(N(C)C)nc(N)nc32)cc1
IC50 [1]: 31000 nM

SMILES: Cc1ccc(Cn2cnc3c(N(C)C)nc(N(C)C)nc32)cc1
IC50 [1]: 1100 nM
IC50 [13]: 13 µM
IC50 [14]: 7.9 µM
IC50 [15]: > 10 µM
IC50 [16]: > 20 µM
IC50 [17]: 8.3 µM
IC50 [18]: > 20 µM
IC50 [19]: < 1200 nM
IC50 [20]: > 10 µM
IC50 [21]: 17.7 µM
IC50 [22]: 14 µM
IC50 [23]: 3.5 µM
IC50 [24]: 1100 nM
IC50 [25]: > 20 µM
IC50 [26]: > 10 µM
IC50 [27]: 2900 nM
IC50 [28]: 15.1 µM
IC50 [29]: 4.9 µM
IC50 [12]: 3.1 µM

SMILES: CCc1nc(N(C)C)c2ncn(Cc3ccc(C)cc3)c2n1
IC50 [1]: 2300 nM

SMILES: CNc1nc(N(C)C)c2ncn(Cc3ccc(C)cc3)c2n1
IC50 [1]: 4700 nM

Now those with a lower IC50 [1], led by results:

IC50 [1]: 800 nM
SMILES: Cc1ccc(Cn2cnc3c(N(C)C)nc(C)nc32)cc1

IC50 [1]: 340 nM
SMILES: Cc1ccc(Cn2cnc3c(N(C)C)nc(F)nc32)cc1

IC50 [1]: 340 nM
SMILES: CSc1nc(N(C)C)c2ncn(Cc3ccc(C)cc3)c2n1

IC50 [1]: 80 nM
SMILES: Cc1ccc(Cn2cnc3c(N(C)C)nc(Cl)nc32)cc1

IC50 [1]: 30 nM
IC50 [3]: 2600 nM
IC50 [4]: 2600 nM
IC50 [5]: 1200 nM
IC50 [6]: 1000 nM
IC50 [7]: 100 nM
IC50 [9]: 350 nM
IC50 [10]: 30 nM
IC50 [12]: 5.7 µM
SMILES: Cc1ccc(Cn2cnc3c(N(C)C)nc(C(F)(F)F)nc32)cc1
Inhibition [8]: 18%
inhibition at 2.5 µM [11]: 43%
